Results from publication PMC8653574 (Bioorganic & medicinal chemistry letters, 2018).
Entries after “also recorded” stand apart in the source; their conditions may differ.

Assays:
Format in all cases: cell-based, human
C4–2 cells [1] = test: Acridine orange/ethidium bromide; conditions: 48 h incubation
Summary of the method: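 C4–2 cells were double-stained with acridine orange, which marks live and dead cells, and ethidium bromide, which marks dead cells only. Cell morphology was then examined to tell apoptosis from necrosis.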

C4–2 cells [2] = test: Wound healing; conditions: 12 h, 24 h and 48 h
Summary of the method: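 A scratch was made in a C4–2 monolayer. The wounded cells were incubated for a further 12, 24 and 48 h. Images were taken at the start and at each interval to assess migration.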

C4–2 cells [3] = test: DNA ladder; conditions: 10 μM, 48 h
[4] = system: PARP1 cleavage in C4–2 cells; test: PARP1 cleavage assay; conditions: C4–2 cells treated with compound
[5] = system: reactive oxygen species (ROS) in C4–2 cells; test: ROS accumulation by DCFDA staining; conditions: 10 μM, 48 h
Summary of the method: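 C4–2 cells were left untreated or exposed for 48 h to test compound at 10 μM or H2O2 at 10 μM as positive control. Intracellular ROS was stained with DCFDA and quantified.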

## COc1ccc2c(C3CC(c4ccncc4)=NO3)c[nH]c2c1 (stereo not drawn) [6c]
C4–2 cells [1]
  AO/EB staining: mode of cell death: triggered apoptosis
C4–2 cells [2]
  inhibition of cell migration: potently inhibit C4–2 cell migration; also recorded: strong anti-cell motility property
C4–2 cells [3]
  DNA ladder formation: triggered the formation of DNA ladder
[4]
  PARP1 cleavage (cleaved PARP level): induced apoptosis

## Cc1c(C2CC(c3ccncc3)=NO2)c2ccccc2n1Cc1ccc(Cl)cc1 (stereo not drawn) [6i]
C4–2 cells [1]
  AO/EB staining: mode of cell death: triggered apoptosis
C4–2 cells [2]
  inhibition of cell migration: potently inhibit C4–2 cell migration; also recorded: strong anti-cell motility property
C4–2 cells [3]
  DNA ladder formation: triggered the formation of DNA ladder
[4]
  PARP1 cleavage (cleaved PARP level): induced apoptosis

## H2O2
[5]
  ROS level (DCFDA staining): high DCFDA staining
